In ChEMBL document CHEMBL1150151, “Dictyoquinazols A, B, and C, new neuroprotective compounds from the mushroom Dictyophora indusiata” (J Nat Prod, 2002):
Calls of active or inactive are those of the source. The rule behind the calls is not given here.

What was measured:
[1] = system: Radical scavenging activity; assay: Antioxidant activity assessed as superoxide and DPPH radical scavenging activity; format: functional
Cortical neurone [2] = assay: Neuroprotective activity against kainate-induced neurotoxicity in ICR mouse cortical neurons preincubated for 1 hr before kainate challenge measured after 24 hrs by MTT assay; format: functional
Procedure, shortened: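 Mouse (ICR, gestation day 15) cortical neuron cultures used at day 12 in neurobasal medium lacking supplement. Compound in methanol (0.1% final) given 1 h ahead of 200 μM kainate; incubation 24 h more. Viability by MTT (1 mg/mL, 1 h), DMSO-solubilised formazan at 540 nm, scaled between kainate-alone and untreated control.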

[3] = Neuroprotective activity against glutamate-induced neurotoxicity in primary cultured mouse cortical neurons preincubated for 1 hr before glutamate challenge measured after 24 hrs by MTT assay
Cortical neurone [4] = assay: Neuroprotective activity against AMPA-induced neurotoxicity in ICR mouse cortical neurons preincubated for 1 hr before AMPA challenge measured after 24 hrs by MTT assay; format: functional
Procedure, shortened: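 Primary cortical cultures from gestation day 15 ICR mouse embryos, grown 12 days in B27-supplemented neurobasal medium, switched to neurobasal without supplement. Compound in methanol (0.1% final), added 1 h before 80 μM AMPA, then 24 h. Viability read by MTT (1 mg/mL, 1 h, 37 °C; DMSO-dissolved formazan at 540 nm), expressed relative to control and excitotoxin-alone wells.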

Cortical neurone [5] = assay: Neuroprotective activity against glutamate-induced neurotoxicity in ICR mouse cortical neurons at 5 to 10 uM preincubated for 1 hr before glutamate challenge measured after 24 hrs by MTT assay; format: functional
Procedure, shortened: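 Cortical neurons from E15 ICR mouse embryos, matured 12 days, supplement-free neurobasal during assay. 1 h compound pretreatment (0.1% methanol final), then 20 μM glutamate, kept 24 h. MTT 1 mg/mL for 1 h at 37 °C, formazan dissolved in DMSO, absorbance 540 nm; percent protection from control and glutamate-only OD.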

Cortical neurone [6] = assay: Neuroprotective activity against NMDA-induced neurotoxicity in ICR mouse cortical neurons preincubated for 1 hr before NMDA challenge measured after 24 hrs by MTT assay; format: functional
Procedure, shortened: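 12-day ICR mouse (E15) cortical cultures in neurobasal medium without supplement. Pretreatment with compound (methanol vehicle, 0.1% final) for 1 h, then 40 μM NMDA for 24 h. Compound range 10 to 30 μM. Survival by MTT reduction, formazan in DMSO read at 540 nm, normalised as (toxin+compound − toxin)/(control − toxin) × 100.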

[7] = Inhibition of monoamine oxidase at 60 to 100 uM

Row | SMILES | Activity [1] | Activity (Cortical neurone [2]) | Activity [3] | Activity (Cortical neurone [4]) | Activity (Cortical neurone [5]) | Activity (Cortical neurone [6]) | Activity [7]
1 | COc1ccc(-n2cnc3ccc(OC)cc3c2=O)c(CO)c1 | inactive | inactive | inactive | inactive | Active | Dose-dependent effect | Active
2 | COc1ccc(N2CN(C=O)c3ccc(OC)cc3C2=O)c(CO)c1 | inactive | inactive | inactive | inactive | Active | Dose-dependent effect | Active
3 | COc1ccc2c(c1)CN(c1ccc(OC)cc1CO)CN2C=O | inactive | inactive | inactive | inactive | Active | Dose-dependent effect | Active
